In ChEMBL document CHEMBL1157665, “Novel 4-thiazolidinone derivatives as potential antifungal and antibacterial drugs” (2010):
≈ marks a conversion by molar mass, not a printed value.

Legend:
Aspergillus versicolor [1] = experiment: Antifungal activity against Aspergillus versicolor ATCC 11730 after 72 hrs by serial dilution method; assay type: functional; settings: ATCC 11730, 72 h
In short: (§1)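 Fungi were kept on malt agar at 4 °C and sub-cultured monthly. Spores were washed off the agar with sterile 0.85% saline containing 0.1% Tween 80 (v/v). Modified microdilution in 96-well plates. MIC is the lowest concentration with no visible growth under the binocular microscope. Inoculum checked on malt agar for contamination and validity.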

Bacillus cereus [2] = experiment: Antibacterial activity against Bacillus cereus clinical isolate after 72 hrs by serial sub-cultivation method; assay type: functional
In short: (§2)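 MBC was found by serial sub-cultivation of 2 µl from the MIC wells into plates holding 100 µl broth per well, then incubation for 72 h. MBC is the lowest concentration with no visible growth, i.e. 99.5% killing of the original inoculum. Bacterial inoculum was 1.0 × 10^4 cfu per well in LB broth. Duplicate, repeated three times.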

Salmonella typhimurium [3] = experiment: Antibacterial activity against Salmonella Typhimurium ATCC 13311 after 72 hrs by serial sub-cultivation method; assay type: functional, Salmonella enterica subsp. enterica serovar Typhimurium; settings: Salmonella enterica, ATCC 13311, 72 h; in short: as §2
Aspergillus niger [4] = experiment: Antifungal activity against Aspergillus niger ATCC 6275 after 72 hrs by serial dilution method; assay type: functional; settings: ATCC 6275, 72 h; in short: as §1
Aspergillus fumigatus [5] = experiment: Antifungal activity against Aspergillus fumigatus plant isolate after 72 hrs by serial sub-cultivation method
Pseudomonas aeruginosa [6] = experiment: Antibacterial activity against Pseudomonas aeruginosa ATCC 27853 after 72 hrs by serial sub-cultivation method; assay type: functional; settings: ATCC 27853, 72 h; in short: as §2
Listeria monocytogenes [7] = experiment: Antibacterial activity against Listeria monocytogenes NCTC 7973 after 72 hrs by serial sub-cultivation method; assay type: functional; settings: NCTC 7973, 72 h; in short: as §2
Pseudomonas aeruginosa [8] = experiment: Antibacterial activity against Pseudomonas aeruginosa ATCC 27853 after 24 hrs; assay type: functional; settings: ATCC 27853, 24 h
In short: (§3)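 Broth microdilution MIC in 96-well plates. Compounds in LB broth with bacterial inoculum of 1.0 × 10^4 cfu per well, from suspensions adjusted with sterile saline to 1.0 × 10⁵ CFU/ml. Incubated 24 h at […] as printed. MIC taken as the lowest concentration with no visible growth under the binocular microscope. OD at 655 nm also read against blank. Streptomycin and ampicillin as positive controls. Duplicate, repeated three times.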

Aspergillus versicolor [9] = experiment: Antifungal activity against Aspergillus versicolor ATCC 11730 after 72 hrs by serial sub-cultivation method; assay type: functional; settings: ATCC 11730, 72 h
In short: (§4)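 MFC was found by serial sub-cultivation of 2 µl into plates holding 100 µl broth per well, then incubation 72 h at 28 °C. MFC is the lowest concentration with no visible growth, taken as 99.5% killing of the original inoculum. Spore inocula came from malt agar cultures washed with 0.85% saline and 0.1% Tween 80.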

Talaromyces funiculosus [10] = experiment: Antifungal activity against Penicillium funiculosum ATCC 36839 after 72 hrs by serial sub-cultivation method; assay type: functional; settings: ATCC 36839, 72 h; in short: as §4
Trichoderma viride [11] = experiment: Antifungal activity against Trichoderma viride IAM 5061 after 72 hrs by serial dilution method; assay type: functional; settings: IAM 5061, 72 h; in short: as §1
Aspergillus flavus [12] = experiment: Antifungal activity against Aspergillus flavus ATCC 9643 after 72 hrs by serial dilution method; assay type: functional; settings: ATCC 9643, 72 h; in short: as §1
Fulvia fulva [13] = experiment: Antifungal activity against Fulvia fulva TK 5318 after 72 hrs by serial sub-cultivation method; assay type: functional; settings: TK 5318, 72 h; in short: as §4
Talaromyces funiculosus [14] = experiment: Antifungal activity against Penicillium funiculosum ATCC 36839 after 72 hrs by serial dilution method; assay type: functional; settings: ATCC 36839, 72 h; in short: as §1
Trichoderma viride [15] = experiment: Antifungal activity against Trichoderma viride IAM 5061 after 72 hrs by serial sub-cultivation method; assay type: functional; settings: IAM 5061, 72 h; in short: as §4
Fulvia fulva [16] = experiment: Antifungal activity against Fulvia fulva TK 5318 after 72 hrs by serial dilution method; assay type: functional; settings: TK 5318, 72 h; in short: as §1
Listeria monocytogenes [17] = experiment: Antibacterial activity against Listeria monocytogenes NCTC 7973 after 24 hrs; assay type: functional; settings: NCTC 7973, 24 h; in short: as §3
Proteus mirabilis [18] = experiment: Antibacterial activity against Proteus mirabilis after 24 hrs; assay type: functional; in short: as §3
Penicillium ochrochloron [19] = experiment: Antifungal activity against Penicillium ochrochloron ATCC 9112 after 72 hrs by serial sub-cultivation method; assay type: functional; settings: ATCC 9112, 72 h; in short: as §4
Proteus mirabilis [20] = experiment: Antibacterial activity against Proteus mirabilis after 72 hrs by serial sub-cultivation method; assay type: functional; in short: as §2
Aspergillus flavus [21] = experiment: Antifungal activity against Aspergillus flavus ATCC 9643 after 72 hrs by serial sub-cultivation method; assay type: functional; settings: ATCC 9643, 72 h; in short: as §4
Escherichia coli [22] = experiment: Antibacterial activity against Escherichia coli ATCC 35210 after 24 hrs; assay type: functional; settings: ATCC 35210, 24 h; in short: as §3
Bacillus cereus [23] = experiment: Antibacterial activity against Bacillus cereus clinical isolate after 24 hrs; assay type: functional; in short: as §3
Aspergillus niger [24] = experiment: Antifungal activity against Aspergillus niger ATCC 6275 after 72 hrs by serial sub-cultivation method; assay type: functional; settings: ATCC 6275, 72 h; in short: as §4
Aspergillus fumigatus [25] = experiment: Antifungal activity against Aspergillus fumigatus plant isolate after 72 hrs by serial dilution method
Escherichia coli [26] = experiment: Antibacterial activity against Escherichia coli ATCC 35210 after 72 hrs by serial sub-cultivation method; assay type: functional; settings: ATCC 35210, 72 h; in short: as §2
Micrococcus flavus [27] = experiment: Antibacterial activity against Micrococcus flavus ATCC 10240 after 24 hrs; assay type: functional; settings: ATCC 10240, 24 h; in short: as §3
Micrococcus flavus [28] = experiment: Antibacterial activity against Micrococcus flavus ATCC 10240 after 72 hrs by serial sub-cultivation method; assay type: functional; settings: ATCC 10240, 72 h; in short: as §2
Salmonella typhimurium [29] = experiment: Antibacterial activity against Salmonella Typhimurium ATCC 13311 after 24 hrs; assay type: functional, Salmonella enterica subsp. enterica serovar Typhimurium; settings: Salmonella enterica, ATCC 13311, 24 h; in short: as §3
Staphylococcus aureus [30] = experiment: Antibacterial activity against Staphylococcus aureus ATCC 6538 after 24 hrs; assay type: functional; settings: ATCC 6538, 24 h; in short: as §3
Staphylococcus aureus [31] = experiment: Antibacterial activity against Staphylococcus aureus ATCC 6538 after 72 hrs by serial sub-cultivation method; assay type: functional; settings: ATCC 6538, 72 h; in short: as §2
Penicillium ochrochloron [32] = experiment: Antifungal activity against Penicillium ochrochloron ATCC 9112 after 72 hrs by serial dilution method; assay type: functional; settings: ATCC 9112, 72 h; in short: as §1

| MIC (Aspergillus versicolor [1]) | MIC (Aspergillus niger [4]) | MIC (Pseudomonas aeruginosa [8]) | MIC (Trichoderma viride [11]) | MIC (Aspergillus flavus [12]) | MIC (Talaromyces funiculosus [14]) | MIC (Fulvia fulva [16]) | MIC (Listeria monocytogenes [17]) | MIC (Proteus mirabilis [18]) | Compound | MBC (Bacillus cereus [2]) | MBC (Salmonella typhimurium [3]) | MFC (Aspergillus fumigatus [5]) | MBC (Pseudomonas aeruginosa [6]) | MBC (Listeria monocytogenes [7]) | MFC (Aspergillus versicolor [9]) | MFC (Talaromyces funiculosus [10]) | MFC (Fulvia fulva [13]) | MFC (Trichoderma viride [15]) | MFC (Penicillium ochrochloron [19]) | MBC (Proteus mirabilis [20]) | also measured |
| --- | --- | --- | --- | --- | --- | --- | --- | --- | --- | --- | --- | --- | --- | --- | --- | --- | --- | --- | --- | --- | --- |
| 17.3 µM (≈ 7.81 µg/mL) | 17.3 µM (≈ 7.81 µg/mL) | 11.6 µM (≈ 5.24 µg/mL) | 11.6 µM (≈ 5.24 µg/mL) | 17.3 µM (≈ 7.81 µg/mL) | 11.6 µM (≈ 5.24 µg/mL) | 5.8 µM (≈ 2.62 µg/mL) | 23.1 µM (≈ 10.4 µg/mL) | 46.2 µM (≈ 20.9 µg/mL) | COc1ccc(/C=C2\S/C(=N\c3nc(C45CC6CC(CC(C6)C4)C5)cs3)NC2=O)cc1 | 23.1 µM (≈ 10.4 µg/mL) | 23.1 µM (≈ 10.4 µg/mL) | 23.1 µM (≈ 10.4 µg/mL) | 23.1 µM (≈ 10.4 µg/mL) | 46.2 µM (≈ 20.9 µg/mL) | 23.1 µM (≈ 10.4 µg/mL) | 23.1 µM (≈ 10.4 µg/mL) | 23.1 µM (≈ 10.4 µg/mL) | 23.1 µM (≈ 10.4 µg/mL) | 23.1 µM (≈ 10.4 µg/mL) | 69.3 µM (≈ 31.3 µg/mL) | MFC (Aspergillus flavus [21]): 23.1 µM (≈ 10.4 µg/mL); MIC (Escherichia coli [22]): 11.6 µM (≈ 5.24 µg/mL); MIC (Bacillus cereus [23]): 23.1 µM (≈ 10.4 µg/mL); MFC (Aspergillus niger [24]): 23.1 µM (≈ 10.4 µg/mL); MIC (Aspergillus fumigatus [25]): 17.3 µM (≈ 7.81 µg/mL); MBC (Escherichia coli [26]): 23.1 µM (≈ 10.4 µg/mL); MIC (Micrococcus flavus [27]): 23.1 µM (≈ 10.4 µg/mL); MBC (Micrococcus flavus [28]): 46.2 µM (≈ 20.9 µg/mL); MIC (Salmonella typhimurium [29]): 11.6 µM (≈ 5.24 µg/mL); MIC (Staphylococcus aureus [30]): 23.1 µM (≈ 10.4 µg/mL); MBC (Staphylococcus aureus [31]): 46.2 µM (≈ 20.9 µg/mL); MIC (Penicillium ochrochloron [32]): 11.6 µM (≈ 5.24 µg/mL) |
| 23.8 µM (≈ 7.94 µg/mL) | 11.9 µM (≈ 3.97 µg/mL) | 17.9 µM (≈ 5.97 µg/mL) | 11.9 µM (≈ 3.97 µg/mL) | 17.9 µM (≈ 5.97 µg/mL) | 17.9 µM (≈ 5.97 µg/mL) | 6 µM (≈ 2 µg/mL) | 23.8 µM (≈ 7.94 µg/mL) | 47.6 µM (≈ 15.9 µg/mL) | O=C1CS/C(=N/c2nc(C34CC5CC(CC(C5)C3)C4)cs2)N1 | 23.8 µM (≈ 7.94 µg/mL) | 47.6 µM (≈ 15.9 µg/mL) | 23.8 µM (≈ 7.94 µg/mL) | 47.6 µM (≈ 15.9 µg/mL) | 47.6 µM (≈ 15.9 µg/mL) | 33.5 µM (≈ 11.2 µg/mL) | 23.8 µM (≈ 7.94 µg/mL) | 11.9 µM (≈ 3.97 µg/mL) | 23.8 µM (≈ 7.94 µg/mL) | 23.8 µM (≈ 7.94 µg/mL) | 71.7 µM (≈ 23.9 µg/mL) | MFC (Aspergillus flavus [21]): 23.8 µM (≈ 7.94 µg/mL); MIC (Escherichia coli [22]): 23.8 µM (≈ 7.94 µg/mL); MIC (Bacillus cereus [23]): 17.9 µM (≈ 5.97 µg/mL); MFC (Aspergillus niger [24]): 23.8 µM (≈ 7.94 µg/mL); MIC (Aspergillus fumigatus [25]): 11.9 µM (≈ 3.97 µg/mL); MBC (Escherichia coli [26]): 47.6 µM (≈ 15.9 µg/mL); MIC (Micrococcus flavus [27]): 23.8 µM (≈ 7.94 µg/mL); MBC (Micrococcus flavus [28]): 47.6 µM (≈ 15.9 µg/mL); MIC (Salmonella typhimurium [29]): 23.8 µM (≈ 7.94 µg/mL); MIC (Staphylococcus aureus [30]): 23.8 µM (≈ 7.94 µg/mL); MBC (Staphylococcus aureus [31]): 47.6 µM (≈ 15.9 µg/mL); MIC (Penicillium ochrochloron [32]): 6 µM (≈ 2 µg/mL) |
| 16.4 µM (≈ 7.67 µg/mL) | 16.4 µM (≈ 7.67 µg/mL) | 16.4 µM (≈ 7.67 µg/mL) | 11 µM (≈ 5.14 µg/mL) | 16.4 µM (≈ 7.67 µg/mL) | 16.4 µM (≈ 7.67 µg/mL) | 11 µM (≈ 5.14 µg/mL) | 11 µM (≈ 5.14 µg/mL) | 43.8 µM (≈ 20.5 µg/mL) | COc1cc(/C=C2\S/C(=N\c3nc(C45CC6CC(CC(C6)C4)C5)cs3)NC2=O)ccc1O | 21.9 µM (≈ 10.2 µg/mL) | 43.8 µM (≈ 20.5 µg/mL) | 21.9 µM (≈ 10.2 µg/mL) | 43.8 µM (≈ 20.5 µg/mL) | 21.9 µM (≈ 10.2 µg/mL) | 21.9 µM (≈ 10.2 µg/mL) | 21.9 µM (≈ 10.2 µg/mL) | 21.9 µM (≈ 10.2 µg/mL) | 21.9 µM (≈ 10.2 µg/mL) | 21.9 µM (≈ 10.2 µg/mL) | 65.7 µM (≈ 30.7 µg/mL) | MFC (Aspergillus flavus [21]): 21.9 µM (≈ 10.2 µg/mL); MIC (Escherichia coli [22]): 11 µM (≈ 5.14 µg/mL); MIC (Bacillus cereus [23]): 11 µM (≈ 5.14 µg/mL); MFC (Aspergillus niger [24]): 21.9 µM (≈ 10.2 µg/mL); MIC (Aspergillus fumigatus [25]): 16.4 µM (≈ 7.67 µg/mL); MBC (Escherichia coli [26]): 16.4 µM (≈ 7.67 µg/mL); MIC (Micrococcus flavus [27]): 11 µM (≈ 5.14 µg/mL); MBC (Micrococcus flavus [28]): 21.9 µM (≈ 10.2 µg/mL); MIC (Salmonella typhimurium [29]): 21.9 µM (≈ 10.2 µg/mL); MIC (Staphylococcus aureus [30]): 21.9 µM (≈ 10.2 µg/mL); MBC (Staphylococcus aureus [31]): 43.8 µM (≈ 20.5 µg/mL); MIC (Penicillium ochrochloron [32]): 16.4 µM (≈ 7.67 µg/mL) |
